Shown is part of a subset that was picked to be rich in hits.
Mac1 fbg inh: inhibitors of CD11b/CD18 adhesion to fibrinogen, primary screen, K562 cells, luminescence; Integrin beta-2 (Homo sapiens) + Integrin alpha-M (Homo sapiens), P05107+P11215; ATPlite luminescence; Mn2+ added to activate the integrin; inhibition, % at 10 µM; 93,000 tested, 0.54% active; AID 1497, 2009;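 active = primary inhibition of 50% or more at 10 µM, then 40% or more on retest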
Target sequence (P05107 whole entry, looked up, other chains not shown): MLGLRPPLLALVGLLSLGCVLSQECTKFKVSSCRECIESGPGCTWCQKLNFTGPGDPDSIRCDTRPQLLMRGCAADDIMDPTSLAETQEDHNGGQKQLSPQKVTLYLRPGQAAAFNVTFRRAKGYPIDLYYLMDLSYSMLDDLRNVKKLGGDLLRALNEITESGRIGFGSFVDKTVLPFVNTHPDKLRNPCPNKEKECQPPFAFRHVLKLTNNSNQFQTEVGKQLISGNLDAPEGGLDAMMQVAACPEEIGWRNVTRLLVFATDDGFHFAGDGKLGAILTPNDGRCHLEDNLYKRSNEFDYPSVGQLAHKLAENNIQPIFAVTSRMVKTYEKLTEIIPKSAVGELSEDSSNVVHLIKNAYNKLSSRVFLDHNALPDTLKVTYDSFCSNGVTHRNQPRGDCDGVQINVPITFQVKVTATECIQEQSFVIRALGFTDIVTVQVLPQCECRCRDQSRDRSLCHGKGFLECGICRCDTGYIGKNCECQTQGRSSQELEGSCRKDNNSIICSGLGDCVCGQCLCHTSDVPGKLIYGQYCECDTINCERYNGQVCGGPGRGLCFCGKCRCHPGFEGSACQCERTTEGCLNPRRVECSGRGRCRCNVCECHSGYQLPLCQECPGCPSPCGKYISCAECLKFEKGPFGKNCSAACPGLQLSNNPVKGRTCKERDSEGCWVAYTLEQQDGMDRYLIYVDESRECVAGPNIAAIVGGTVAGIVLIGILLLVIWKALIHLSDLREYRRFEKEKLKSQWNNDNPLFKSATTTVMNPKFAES
E coli WT exp: growth inhibitors of wild-type E. coli, primary screen, strain BW25113, expanded library, OD600 | growth inhibition, % at 100 µM | 98,000 tested, 0.15% active | AID 710, 2007 | OD600 absorbance;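 active = growth inhibition above about 50% at one test dose, limit read from the data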;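 note: growth measured after 20 h incubation at 37 °C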
CD11b adhes enh: enhancers of CD11b/CD18 adhesion to fibrinogen, primary screen, K562 cells, luminescence | Integrin beta-2 (Homo sapiens) + Integrin alpha-M (Homo sapiens), P05107+P11215 | ATPlite luminescence | activation, % at 10 µM | 93,000 tested, 0.07% active | AID 1499, 2009;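 active = 10 µM primary screen giving 50% or more activity, confirmed by 40% or more on retest at that dose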
Ecoli tolC: growth inhibitors of E. coli tolC mutant, primary screen, strain BW25113 ΔtolC::kan, 384-well; growth inhibition, % at 10 µM (by protocol); OD615; 65,000 tested, 2.2% active;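 active = growth inhibition at or above a cutoff equal to the mean over every tested compound plus 3 SD, cut at about 60% in these data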;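 note: growth measured after 20 h incubation at 37 °C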
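signal = optical density read at 615 nm | test system = E. coli ΔtolC::kan strain BW25113 | timing = 20 h compound exposure of bacteria at 37 °C | buffer or medium = LB medium plus 50 µg/mL kanamycin | compound dosing = 10 µM final, single dose | evaluation = % inhibition of E. coli growth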
Active calls of the source: *; nt = no result shown.

SMILES | Mac1 fbg inh | E coli WT exp | CD11b adhes enh | Ecoli tolC
N#C/C(=C\c1ccco1)Sc1nc2ccccc2s1 | 23.3 | -14.0 | -0.6 | 96.5*
CCOc1cc(/C=C2\C(=O)N(c3ccc(C(N)=O)cc3)N=C2C)ccc1OC(=O)c1cccs1 | 8.5 | -4.0 | 80.8* | nt
COC(=O)c1ccc(NC(=O)CSc2nccn2CCc2ccccc2)cc1 | 3.3 | -3.0 | -3.1 | nt
Cc1cccc(N2C(=S)N=C(Nc3c(C)cccc3C)C23CCOC(C)(C)C3)c1 (stereo unspecified) | 12.6 | -16.0 | -0.8 | nt
Cc1ccccc1Oc1cccc(C(=O)/C(C#N)=C/N(C)C)c1 | -5.2 | 5.0 | -0.7 | nt
COc1ccc(-c2noc(CCCc3ccccc3)n2)cc1OC | nt | -3.0 | nt | 61.9*
COc1ccc(-c2noc(Cc3ccc(Cl)cc3)n2)cc1OC | -0.9 | -12.0 | 1.2 | 62.8*
C=CCNc1ncnc2c1[nH]c1ccc(C)cc12 | 33.2 | 82.0* | -4.1 | 90.5*
COc1ccc(-c2nc3oc4cc(OC)ccc4c(=O)c3c(=O)n2Cc2ccco2)cc1 | 23.9 | -14.0 | 0.7 | 94.7*
O=C(Nc1ccc(C(F)(F)F)cc1)C1CCCN1S(=O)(=O)c1cccc2cccnc12 (stereo unspecified) | 19.7 | -8.0 | -7.6 | 76.0*
N#Cc1c(-c2cccs2)nc(SCC(=O)c2cccs2)[nH]c1=O | nt | 2.0 | nt | nt
Cn1cccc1C(=O)Nc1nc(-c2ccccn2)cs1 | -1.9 | 19.0 | 12.2 | 90.1*
COc1ccc(C(=O)N=c2sc3c(C)ccc(OC)c3n2C)cc1 | 37.2 | -3.0 | -1.9 | nt
CCOc1cc(/C=N/NC(=O)c2cccnc2)ccc1OCC(=O)N1CCOCC1 | 4.1 | nt | -5.8 | nt
O=C(COc1ccc(Cl)cc1Br)NC(=O)NCc1ccccc1 | 4.6 | nt | 5.5 | nt
Cc1ccc2nc(NC(=O)CN(C)S(=O)(=O)c3cccc4nsnc34)sc2c1 | -25.2 | 1.0 | 5.5 | -16.2
COCCN(C(=O)CSc1nnc(Nc2ccccc2F)s1)c1c(N)n(Cc2ccccc2)c(=O)[nH]c1=O | -1.3 | 7.0 | 3.3 | nt
Cc1ccc(N2C(=O)CC3(CC4C=CC3C4)C2=O)cc1 (stereo unspecified) | -16.7 | 3.0 | 3.9 | 1.9
CC1CCN(c2nc3ccc(C(=O)N4CCN(Cc5ccc6c(c5)OCO6)CC4)cc3s2)CC1 | 55.8* | -18.0 | -4.2 | nt
O=C(Cn1c2ccccc2c(=O)c2ccccc21)N/N=C/c1ccc(N2CCCC2)c([N+](=O)[O-])c1 | 1.2 | nt | 87.3 | nt
Cc1ccc(N2C(=O)CC(Sc3nc4ccccc4o3)C2=O)cc1Cl (stereo unspecified) | nt | 3.0 | nt | nt
CCCc1nnc(NC(=O)c2c(O)c3cccc4c3n(c2=O)CC4)s1 | 92.6* | nt | 37.6 | 17.7
CCn1cc(C(=O)NCC2CCCO2)c(=O)c2cc(F)c(N3CCN(C)CC3)cc21 (stereo unspecified) | nt | -5.0 | nt | 10.1
COC(=O)c1[nH]c2ccc(C)cc2c1NS(=O)(=O)c1ccc(F)cc1 | 19.5 | -5.0 | 2.5 | 82.6*
CCOc1ccc(-n2c(O)c(/C=N/NC(=O)C3COc4ccccc4O3)c3ccccc3c2=O)cc1 (stereo unspecified) | -8.6 | nt | 3.4 | nt
SMILES | Mac1 fbg inh | E coli WT exp | CD11b adhes enh | Ecoli tolC
Cc1cc2c(cc(C(=O)OCC(=O)NCc3cccs3)n2C(C)C)o1 | 4.7 | -8.0 | -2.4 | 74.5*
CCOC(=O)c1c(NC(=O)CSc2nc3cc(Cl)ccc3c(=O)n2Cc2ccco2)sc(C(=O)N(C)C)c1C | -23.1 | nt | 37.4 | nt
COc1c(N2CCNC(C)C2)c(F)cc2c(=O)c(C(=O)O)cn(C3CC3)c12 (stereo unspecified) | nt | nt | nt | 96.7*
COc1ccc(Cn2c(-c3ccco3)nc3oc4cc(OC)ccc4c(=O)c3c2=O)cc1 | -6.7 | -23.0 | 3.6 | 86.4*
CC(C)[C@H](NC(=O)OC(C)(C)C)C(=O)N/N=C/c1cccc2nccnc12 | 0.2 | -4.0 | -0.6 | nt
Cc1ccc2nc(NC(=O)CNS(=O)(=O)c3ccc(Br)s3)sc2c1 | 1.4 | -12.0 | -3.6 | 61.2*
CCOC(=O)Cc1csc(/N=C/c2c(O)n(-c3ccccc3C(F)(F)F)c(=O)c3ccccc23)n1 | 2.1 | nt | 6.6 | nt
CN1/C(=C\C(=O)COc2ccc3c(c2)OCO3)C(C)(C)c2ccccc21 | 36.4 | -28.0 | -4.2 | 88.9*
Cc1ccc(-n2nc3c(c2NC(=O)c2ccc(S(=O)(=O)N4CCOCC4)cc2)CSC3)c(C)c1 | -10.5 | 0.0 | 80.0* | -21.9
COc1ccc(C(=O)N2CC3(CC(c4ccc(Cl)cc4)=NO3)C[C@H]2C(=O)NCC(N)=O)cc1 (stereo partly specified) | -21.7 | 2.0 | 1.0 | nt
CCOC(=O)c1cn(CC)c2cc(N3CCCCC3)c(F)cc2c1=O | nt | nt | nt | 100.0*
CCn1cc(C(=O)NC(=S)Nc2cccc(O)c2)cn1 | -3.1 | 6.0 | -2.5 | nt
O=C(O)CCN1C(=O)/C(=C/c2ccc(-c3nc4ccccc4s3)o2)SC1=S | 64.1* | 2.0 | 85.9 | nt
CN(C)c1ccc(/C=C/c2ccc3ccccc3[n+]2C)cc1 | 79.1* | nt | -6.7 | nt
Clc1cccc(NCc2nnc(SCc3ccccc3Cl)o2)c1 | 8.3 | -8.0 | 3.1 | nt
CC1=C(SCCC#N)S/C(=C2\SC(C)=C(SCCC#N)S2)S1 | -5.2 | -3.0 | 47.9 | 3.2
CCc1nc2sc3ccccc3c(=O)c2c(=O)n1Cc1ccco1 | nt | 3.0 | nt | 90.8*
Cc1cccc2cc(CN(Cc3ccco3)C(=O)NC3CCCCC3)c(=O)[nH]c12 | -4.1 | -7.0 | -3.2 | 64.1*
Cc1cc(C)c(C#N)c(SCC(=O)OC2CCCCC2)n1 | -15.9 | -9.0 | 7.9 | 73.2*
Oc1ccc(CN2CCc3ccccc3C2)c2cccnc12 | 11.6 | 62.0* | -3.8 | nt
O=C(CCCNC(=O)/C(=C/c1ccccc1F)NC(=O)c1ccccc1)OCc1ccccc1 | 11.7 | nt | 4.5 | nt
O=C(Nc1nc(-c2ccccn2)cs1)c1ccc(Cl)s1 | 23.7 | 11.0 | 1.4 | 100.0*
Cc1ccc2nc(NC(=O)CN(C)S(=O)(=O)c3ccc(Br)s3)sc2c1 | 21.3 | -10.0 | -4.1 | 80.6*
COc1ccc(-n2c(C)cc(C(=O)CN3C(=O)c4ccccc4C3=O)c2C)cc1 | 23.4 | nt | -0.4 | nt
COc1cc(-c2nnc(-c3ccncc3)o2)ccc1OCc1ccccc1 | 0.8 | -8.0 | 0.1 | -25.7
SMILES | Mac1 fbg inh | E coli WT exp | CD11b adhes enh | Ecoli tolC
CCOC(=O)CSc1n[nH]c(-c2ccco2)n1 | -4.3 | 2.0 | 1.2 | -9.0
CCOc1ccc(/C=N/OCC(=O)NCc2ccc3c(c2)OCO3)cc1OC | -7.4 | nt | -2.8 | nt
COc1cccc(/C=C/C(=O)OCC(=O)NCC2CCCO2)c1OC (stereo unspecified) | 23.3 | nt | 2.0 | nt
Cc1nn(-c2nc3ccccc3n2Cc2ccccc2)c2c1C(=O)CC(C)(C)C2 | 0.3 | -17.0 | 4.6 | 90.5*
COc1ccc2c(=O)c3c(=O)n(Cc4ccco4)c(-c4ccco4)nc3oc2c1 | 2.7 | -11.0 | -1.7 | nt
CCOC(=O)C1CCCN(C(=S)Nc2cccc(Cl)c2)C1 (stereo unspecified) | -0.4 | nt | 0.9 | nt

Screening results: PubChem BioAssay, several laboratories
